Results reported in ChEMBL document CHEMBL1671644, “Inhibition of human immunodeficiency virus type 1 infection by the candidate microbicide dapivirine, a nonnucleoside reverse transcriptase inhibitor” (Antimicrob Agents Chemother, 2009).
The source made the active and inactive calls. The rule behind the calls is not given here.

Columns and labels:
[1] = tested on: Human immunodeficiency virus 1; assay: Antiviral activity against HIV-1 Bal infected in human cervical tissue explants assessed as inhibition of dissemination of virus via migratory cells after 2 hrs; type: functional, organism-based
Procedure, shortened: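 Explants were pretreated with drug for 1 h, then exposed to HIV-1BaL for 2 h with drug present and washed. Cells that migrated out overnight were washed and cocultured with PM-1 cells (4 x 10^4/well) for about 10 days. Transfer was read as p24 by ELISA in coculture supernatant (detection limit 300 pg/ml). Two donors, triplicate.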

[2] = Toxicity against human cervical tissue explants at 1 mM after 24 hrs by MTT assay; settings: 1000 µM
Procedure, shortened: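 Uninfected ectocervical explants were exposed to drug for 2 or 24 h. Viability was measured by MTT reduction per milligram of tissue relative to unexposed explants, either immediately or after overnight culture. Three or four donors, triplicate.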

[3] = Selectivity index, ratio of CC50 for human PM1 cells to IC50 for HIV-1 Bal; type: functional
Procedure, shortened: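 Selectivity index is CC50/IC50, using values determined in the same time period. CC50 was measured by MTT for TZM-bl and PM-1 cells and by trypan blue exclusion after 14 days for macrophages. Both were fitted by nonlinear regression.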

[4] = Selectivity index, ratio of CC50 for human MT-4 cells to IC50 for HIV-1 3B; type: functional, MT4
[5] = tested on: Human immunodeficiency virus 1; assay: Antiviral activity against HIV-1 subtype C V022831 infected in human MT4 cells assessed as inhibition of viral replication relative to HIV-1 3B; type: functional
Procedure, shortened: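 MT-4 cells (3 x 10^4/well) infected with site-directed mutants or recombinant clinical isolates (200 TCID50/well) with drug, cultured 3 to 5 days. Viability read by MTT colorimetric antivirogram assay. IC50 by nonlinear regression; fold change = IC50 for the test isolate / IC50 for wild-type HIV-1 IIIB tested in parallel (mean or median).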

[6] = tested on: Human immunodeficiency virus 1; assay: Antiviral activity against HIV-1 Bal infected in human cervical tissue explants assessed as inhibition of dissemination of virus via migratory cells after 2 hrs in presence of 12.5% cervical mucus; type: functional, organism-based
Procedure, shortened: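 Cervical explants were exposed to HIV-1BaL plus drug for 2 h in cervical mucus simulant or whole semen (final 12.5%), then washed. Migratory cells were cocultured with PM-1 indicator cells and infection read as p24 in coculture supernatant.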

[7] = tested on: Human immunodeficiency virus 1; assay: Antiviral activity against HIV-1 Bal infected in human TZM-bl cells after 24 hrs by luciferase reporter assay; settings: Human immunodeficiency virus 1, Bal

With Cc1cc(C)c(Nc2ccnc(Nc3ccc(C#N)cc3)n2)c(C)c1 [DAPIVIRINE] the inhibition [1] was “Active”, the Activity [2] was “Non-toxic” and the “Selectivity Index” value [3] was 1833. For the same compound, the “Selectivity Index” value [4] was 2389, the “Ratio IC50” value [5] was 0.8 and the inhibition [6] was “Active”. It also gave an IC50 [7] of 2.2 nM.
